Assay results published in ChEMBL document CHEMBL4177580, “New 5-HT1A, 5HT2A and 5HT2C receptor ligands containing a picolinic nucleus: Synthesis, in vitro and in vivo pharmacological evaluation” (Bioorg Med Chem, 2017).
Active and inactive are the calls of the source.

Tests used:
[1] = molecular target: 5-hydroxytryptamine receptor 2A (Rattus norvegicus, UniProt P14842); assay: Displacement of [3H]ketanserin from serotonin 5-HT2A receptor in Sprague-Dawley rat brain cortex homogenates incubated for 15 mins by liquid scintillation spectrometry
[2] = tested on: Mus musculus; assay: Toxicity in Swiss albino mouse assessed as reduction in spontaneous locomotor activity at 60 mg/kg, ip dosed 60 mins before test and measured after 30 mins; format: organism-based; settings: in vivo, 0.5 h
Method in brief: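 Spontaneous locomotion: mice dosed i.p. 60 min before being placed individually in an actometer for 30 min. Distance travelled read at 6 and 30 min. Cages cleaned with 70% ethanol between animals. One-way ANOVA with Dunnett's; mean ± SEM of one experiment.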

[3] = tested on: Mus musculus; assay: Antidepressant-like activity in Swiss albino mouse assessed as reduction in immobility time at 7.5 mg/kg, ip dosed 1 hr before test by forced swimming test; format: functional, organism-based
Method in brief: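 Male Swiss albino mice (18–24 g), compound i.p. in 0.1% DMSO/0.5% methylcellulose 1 h pre-test. Porsolt swim: cylinder 25 cm high, 10 cm diameter, 10 cm water at 23–25°C, 6 min session; immobility scored over last 4 min. Blind observer; one-way ANOVA with Dunnett's; mean ± SEM.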

[4] = tested on: Mus musculus; assay: Toxicity in Swiss albino mouse assessed as effect on motor coordination at 3.75 to 15 mg/kg, ip dosed 60 mins before test by Chimney test; format: organism-based; settings: in vivo, 1 h
Method in brief: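 Chimney test in male Swiss mice after i.p. dosing 60 min earlier: impairment defined as failure to climb backwards up a tube (3 cm inner diameter, 25 cm long) within 60 s. Animals pre-trained once daily for 3 days. One-way ANOVA with Dunnett's.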

[5] = tested on: Mus musculus; assay: Toxicity in Swiss albino mouse assessed as induction of impairment of motor coordination by measuring reduction in time spent on rota-rod at 60 mg/kg, ip dosed 60 mins before test by rotarod test; format: organism-based; settings: in vivo, 1 h
Method in brief: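 Rotarod in male Swiss mice, i.p. dosing 60 min pre-test: impairment is inability to stay 1 min on a rod turning at 18 rpm, after 3 days of daily training. Mean ± SEM of 2 independent experiments; one-way ANOVA with Dunnett's.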

[6] = molecular target: T1, 5-hydroxytryptamine receptor 1A (Rattus norvegicus, UniProt P19327); assay: Displacement of [3H]-8-OH-DPAT from serotonin 5-HT1A receptor in Sprague-Dawley rat brain cortex homogenates incubated for 30 mins by liquid scintillation spectrometry
T1 sequence (P19327 whole entry): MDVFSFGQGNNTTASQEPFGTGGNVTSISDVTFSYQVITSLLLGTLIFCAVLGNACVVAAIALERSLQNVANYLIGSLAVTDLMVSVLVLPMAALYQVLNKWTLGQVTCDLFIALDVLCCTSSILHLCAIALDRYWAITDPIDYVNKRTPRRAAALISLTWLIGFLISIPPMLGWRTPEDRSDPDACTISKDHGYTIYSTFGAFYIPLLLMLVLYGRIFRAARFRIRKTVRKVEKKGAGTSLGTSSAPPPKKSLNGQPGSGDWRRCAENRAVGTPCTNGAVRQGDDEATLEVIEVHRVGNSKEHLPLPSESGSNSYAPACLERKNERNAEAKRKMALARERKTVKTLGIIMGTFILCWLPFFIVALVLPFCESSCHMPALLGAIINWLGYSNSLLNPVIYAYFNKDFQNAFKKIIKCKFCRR

[7] = molecular target: D(2) dopamine receptor (Homo sapiens, UniProt P14416); assay: Displacement of [3H]methyl-spiperone from human recombinant dopamine D2 receptor expressed in HEK293 cells; format: cell-based
[8] = molecular target: T2, Adrenergic receptor alpha-1 (Rattus norvegicus, UniProt P15823+P23944+P43140); assay: Displacement of [3H]prazosin from adrenergic alpha1 receptor in rat cerebral cortex
T2 sequence (P15823 whole entry): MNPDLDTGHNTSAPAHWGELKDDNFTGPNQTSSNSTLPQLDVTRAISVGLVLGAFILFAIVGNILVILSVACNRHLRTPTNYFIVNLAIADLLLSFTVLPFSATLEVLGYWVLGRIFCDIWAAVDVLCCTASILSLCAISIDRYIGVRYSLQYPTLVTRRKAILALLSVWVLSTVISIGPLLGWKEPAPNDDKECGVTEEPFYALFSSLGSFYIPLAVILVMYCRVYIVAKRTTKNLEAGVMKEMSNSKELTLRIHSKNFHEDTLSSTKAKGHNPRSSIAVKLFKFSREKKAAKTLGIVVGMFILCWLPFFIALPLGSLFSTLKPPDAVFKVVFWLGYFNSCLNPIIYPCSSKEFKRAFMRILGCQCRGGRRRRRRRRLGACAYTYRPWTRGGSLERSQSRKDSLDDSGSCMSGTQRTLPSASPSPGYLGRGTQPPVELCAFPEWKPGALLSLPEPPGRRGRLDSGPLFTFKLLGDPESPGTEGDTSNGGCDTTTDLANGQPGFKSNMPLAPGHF
T2 sequence (P23944 whole entry): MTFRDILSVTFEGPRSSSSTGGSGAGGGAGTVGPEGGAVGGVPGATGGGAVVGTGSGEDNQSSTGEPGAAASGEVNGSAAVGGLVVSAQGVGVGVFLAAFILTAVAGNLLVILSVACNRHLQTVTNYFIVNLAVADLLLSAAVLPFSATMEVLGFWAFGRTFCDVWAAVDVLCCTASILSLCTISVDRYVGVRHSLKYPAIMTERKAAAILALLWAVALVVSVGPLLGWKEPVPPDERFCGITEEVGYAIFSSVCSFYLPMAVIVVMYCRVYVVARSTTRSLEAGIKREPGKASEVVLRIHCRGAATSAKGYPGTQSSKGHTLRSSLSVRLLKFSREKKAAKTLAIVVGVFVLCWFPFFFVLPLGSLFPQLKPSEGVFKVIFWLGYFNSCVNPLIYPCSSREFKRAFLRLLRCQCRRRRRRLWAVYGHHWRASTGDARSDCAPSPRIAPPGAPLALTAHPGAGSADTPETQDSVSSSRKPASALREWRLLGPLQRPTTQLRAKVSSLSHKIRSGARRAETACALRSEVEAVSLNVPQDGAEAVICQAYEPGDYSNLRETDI
T2 sequence (P43140 whole entry): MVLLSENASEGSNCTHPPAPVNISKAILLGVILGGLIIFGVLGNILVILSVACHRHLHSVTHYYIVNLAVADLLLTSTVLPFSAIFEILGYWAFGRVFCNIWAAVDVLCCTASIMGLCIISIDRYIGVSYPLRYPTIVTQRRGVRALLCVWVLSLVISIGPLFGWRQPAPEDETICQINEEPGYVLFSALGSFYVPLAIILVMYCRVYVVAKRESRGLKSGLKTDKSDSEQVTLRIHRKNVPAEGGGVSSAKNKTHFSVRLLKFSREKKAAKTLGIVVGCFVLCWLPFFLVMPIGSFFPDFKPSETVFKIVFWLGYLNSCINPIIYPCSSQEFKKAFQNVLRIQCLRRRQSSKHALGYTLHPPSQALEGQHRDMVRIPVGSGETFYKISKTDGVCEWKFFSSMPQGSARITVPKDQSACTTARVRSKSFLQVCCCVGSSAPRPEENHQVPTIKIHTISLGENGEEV

Sequence of 5-hydroxytryptamine receptor 2A (P14842 whole entry): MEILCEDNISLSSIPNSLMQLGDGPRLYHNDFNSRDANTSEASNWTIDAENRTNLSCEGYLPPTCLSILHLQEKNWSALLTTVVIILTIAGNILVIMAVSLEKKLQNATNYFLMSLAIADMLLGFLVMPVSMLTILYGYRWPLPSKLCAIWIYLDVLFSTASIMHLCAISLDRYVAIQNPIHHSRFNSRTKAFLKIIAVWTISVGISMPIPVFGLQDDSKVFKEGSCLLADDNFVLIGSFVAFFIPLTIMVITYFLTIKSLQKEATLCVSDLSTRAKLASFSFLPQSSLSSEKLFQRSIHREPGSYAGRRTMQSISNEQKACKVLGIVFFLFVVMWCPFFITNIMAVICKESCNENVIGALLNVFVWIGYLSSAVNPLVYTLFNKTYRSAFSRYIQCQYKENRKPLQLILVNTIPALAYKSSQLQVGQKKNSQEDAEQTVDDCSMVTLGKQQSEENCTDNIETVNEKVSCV
Sequence of D(2) dopamine receptor (P14416 whole entry): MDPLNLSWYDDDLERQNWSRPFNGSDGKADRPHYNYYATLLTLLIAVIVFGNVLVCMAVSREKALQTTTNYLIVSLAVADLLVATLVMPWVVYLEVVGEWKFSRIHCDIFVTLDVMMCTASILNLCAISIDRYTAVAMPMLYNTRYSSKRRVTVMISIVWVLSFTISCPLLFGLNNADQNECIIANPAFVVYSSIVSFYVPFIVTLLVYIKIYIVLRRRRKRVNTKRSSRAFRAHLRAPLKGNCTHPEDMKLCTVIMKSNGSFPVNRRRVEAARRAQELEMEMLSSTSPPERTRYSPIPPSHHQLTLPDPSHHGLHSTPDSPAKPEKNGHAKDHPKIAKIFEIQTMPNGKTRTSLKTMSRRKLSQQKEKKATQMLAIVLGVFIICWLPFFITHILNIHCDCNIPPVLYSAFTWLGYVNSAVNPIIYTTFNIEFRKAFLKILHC

Question: How did the Ki [1] turn out when `O=C(NCCN1CCN(c2ccc(Cl)c(Cl)c2)CC1)c1ccccn1` was run?
Answer: Its Ki is 74.1 nM.

Question: And the Activity [2]?
Answer: The Activity was “Toxic”.

Question: What about the Activity [3] of the same compound?
Answer: The Activity was “Active”.

Question: And the Activity [4]?
Answer: Its Activity is “Non-Toxic”.

Question: What about the Activity [5] of the same compound?
Answer: Its Activity is “Toxic”.

Question: What about the Ki [6] of the same compound?
Answer: Its Ki is 0.183 nM.

Question: What about the Ki [7] of the same compound?
Answer: The Ki was 250 nM.

Question: And the Ki [8]?
Answer: The Ki was 31 nM.
